# Sampled rows, rich in hits. Any-hit rate of the full collection: about 1.9%.
# HCV NS3 hel inh: blocks Hepatitis C virus NS3 helicase unwinding; NS3 helicase DNA unwinding, Cy5 molecular beacon fluorescence; inhibition, % at 10.9 µM; 290,000 compounds, 0.56% hits;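 active = inhibition above the mean of all tested compounds plus 3 SD, set per campaign, cut at about 35% in these data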;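 note: 0% = DMSO wells and 100% = thioflavine S control wells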
#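 Assay system: hepatitis C virus NS3 helicase domain fragment enzyme. Also added: annealed dual-labelled DNA beacon duplex, ATP-started. Timing: 1 h reaction at 25 °C, ATP-initiated. Technique: Cy5 fluorescence at 0 and 60 min, beacon hairpin quenching. Evaluation: % inhibition of unwinding. Replication: one well per compound.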
# IMP-1 inh-1: inhibitors of Pseudomonas aeruginosa IMP-1 metallo-beta-lactamase; purified IMP-1, nitrocefin hydrolysis, epi-absorbance fluorescence; inhibition, % at 5.6 µM; 290,000 compounds, 0.45% hits;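 active = inhibition above the mean plus 3 SD of all compounds in the same screening run, cut at about 4.5% in these data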;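 note: 0% = IMP-1 with DMSO and 100% = DMSO wells lacking enzyme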
#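 Assay system: purified recombinant IMP-1 beta-lactamase. Input: IMP-1 0.2 nM before substrate addition. Buffer or medium: Zinc- and detergent-supplemented HEPES buffer, pH 7.1. Schedule: 25 °C, 15 min preincubation, 25 min reaction. Signal: Epi-absorbance fluorescence, 480 nm excitation, 530 nm emission. Evaluation: percent inhibition from optical density relative to buffer-blank wells.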
# FID counter: counter-screen for HCV NS3 helicase inhibitors: DNA intercalator displacement | DNA fluorescent intercalator displacement, fluorescence | inhibition, % at 7.9 µM | 290,000 compounds, 0.17% hits | AID 1845; in the data active = inhibition above about 37%;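 note: 0% = vehicle and 100% = reference compound; higher means more ethidium bromide displaced from hairpin DNA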
# VIM-2 inh: blocks Pseudomonas aeruginosa VIM-2 metallo-beta-lactamase | inhibition, % at 5.6 µM | AID 1527 | purified VIM-2, nitrocefin hydrolysis, epi-absorbance fluorescence | 290,000 compounds, 0.89% hits;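 active = inhibition above the mean of all tested compounds plus 3 SD, cutoff set per screening run, cut at about 7.5% in these data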;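 note: red hydrolysis product quenches plate fluorescence so inhibitors raise well fluorescence; 0% = enzyme with DMSO and 100% = DMSO without enzyme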
# IMP-1 inh-2: selectivity counter-screen for VIM-2 inhibitors: IMP-1 metallo-beta-lactamase inhibitors. purified IMP-1, nitrocefin hydrolysis, epi-absorbance fluorescence. shares compounds with VIM-2 inh. inhibition, % at 5.6 µM. 1,300 tested, under 10 active; call rule not given here;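 note: 0% = enzyme with vehicle and 100% = vehicle without enzyme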
# VIM-2 FRET ctr: inhibits VIM-2 in FRET assay to exclude epi-absorbance artifacts. shares compounds with VIM-2 inh. purified VIM-2, CCF2 FRET substrate hydrolysis. inhibition, % at 5.6 µM. 1,300 compounds, 23% hits. AID 1857;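 active = inhibition above the mean of all tested compounds plus 3 SD, cut at about 19% in these data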;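 note: 0% = VIM-2 plus DMSO and 100% = no enzyme wells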
# TEM-1 counter: selectivity counter-screen for VIM-2 inhibitors: E. coli TEM-1 inhibitors; shares compounds with VIM-2 inh; Purified TEM-1, nitrocefin hydrolysis, epi-absorbance fluorescence; inhibition, % at 5.6 µM; 1,300 compounds, 3% hits; AID 1866;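 active = inhibition above that campaign's mean inhibition plus 3 SD, cut at about 0.46% in these data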;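 note: 0% = TEM-1 with DMSO and 100% = TEM-1 with 100 µM potassium clavulanate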
# Target sequence (P62593 whole entry, looked up): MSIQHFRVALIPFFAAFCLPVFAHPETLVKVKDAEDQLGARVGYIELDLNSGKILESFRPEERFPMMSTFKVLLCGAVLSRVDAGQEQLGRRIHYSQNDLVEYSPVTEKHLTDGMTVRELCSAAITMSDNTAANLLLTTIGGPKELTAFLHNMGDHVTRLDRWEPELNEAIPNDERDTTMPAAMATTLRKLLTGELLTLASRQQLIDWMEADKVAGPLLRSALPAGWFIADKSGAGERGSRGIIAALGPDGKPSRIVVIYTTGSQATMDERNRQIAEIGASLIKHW
# VIM-2 confirm 2: confirmation of P. aeruginosa VIM-2 metallo-beta-lactamase inhibitors. AID 2187. inhibition, % at 5.6 µM. purified VIM-2, nitrocefin hydrolysis, epi-absorbance. 1,300 compounds, 96% hits. shares compounds with VIM-2 inh;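 active = inhibition of the VIM-2 beta-lactamase enzyme above about 11% from the earlier first-round screen, limit read from the data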;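 note: 0% = VIM-2 with DMSO and 100% = buffer wells without enzyme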
# * = called active by the depositor; . = no result given.
SMILES,HCV NS3 hel inh,IMP-1 inh-1,FID counter,VIM-2 inh,IMP-1 inh-2,VIM-2 FRET ctr,TEM-1 counter,VIM-2 confirm 2
Cn1c2ccccc2c(=O)c2ccc(F)cc21,10,-4,-5,13*,-2,-22,-10,24*
CS(=O)(=O)N1CCN(c2ccc(NC(=O)COc3ccccc3[N+](=O)[O-])cc2)CC1,6,-1,-12,-3,.,.,.,.
COc1ccc2c(c1OC)c(=O)n1c3ccc(OC(C)C(=O)NCCN4CCOCC4)cc3c3ccnc2c31 (configuration not stated),-4,0,9,18*,-1,-5,-9,26*
Cc1cccn2c(=O)c3cc(C(=O)NCc4cccnc4)c(=N)n(C(C)C)c3nc12,0,-1,-2,20*,-3,-86,-6,31*
CCOc1ccc(S(=O)(=O)NCCC(=O)Nc2cccc(C(=O)OC)c2)cc1,-6,-2,-24,-2,.,.,.,.
CCOC(=O)c1sc2nc(C)nc(NCc3cccnc3)c2c1C,-2,-3,-10,24*,-3,-4,-6,50*
CCCN(CCC)CCCNC(=O)c1cc2c(=O)n(C)c3ccccc3c2n1C,6,-2,26,26*,-3,1,-6,30*
Cc1cccn2c(=O)c3cc(C(=O)NCc4ccco4)c(=N)n(C(C)C)c3nc12,9,-6,-13,13*,-4,-30,-5,27*
Cc1ccc(N2C(=O)c3cccc(Oc4ccc(Cl)cc4)c3C2=O)c(C)c1,5,-2,1,-3,.,.,.,.
COc1ccc(CN2CCN(C(=O)Cn3nc(C(=O)O)c4ccccc4c3=O)CC2)cc1F,-6,-4,-28,5,.,.,.,.
Cn1ccnc1SCC(=O)Nc1ccc2nc(SCC(=O)NC3CC3)sc2c1,-2,-2,-11,13*,-3,36*,-6,25*
Cc1ccc2nc(Cl)c3cc(C(=O)NCCCN4CCCC4)sc3c2c1,-9,-2,18,13*,-2,7,-6,27*
O=C1c2ccccc2-c2onc3ccc(N4CCCC4)c1c23,16,2,47*,14*,4,4,2.9*,25*
Cc1[nH]c(C)c(S(=O)(=O)N(Cc2ccccc2)C(C)C)c1C(=O)N1CCCC1,10,1,-27,-1,.,.,.,.
Fc1cccc(Nc2c3c(nc4ccccc24)CCC3)c1,0,-2,-1,4,.,.,.,.
O=C(CN(c1ccc(F)cc1)S(=O)(=O)c1ccccc1)NC1CCCCCC1,-12,-1,-27,1,.,.,.,.
COc1ccc(OCCNc2cc(N3CCCCC3)ccc2[N+](=O)[O-])cc1,-7,-2,3,-1,.,.,.,.
Brc1cccc(C2Nc3cccc4cccc(c34)N2)c1,24,-5,-3,-2,.,.,.,.
CC1=CCC(C(=O)O)(C(=O)N/N=C/c2cccs2)C(c2ccc(F)cc2)C1 (configuration not stated),21,0,-28,4,.,.,.,.
CSC1=N/C(=C/c2ccc(-n3cncn3)cc2)C(=O)N1,-7,1,2,14*,-3,-2,-9,55*
Cc1ccc(-c2n[nH]c(=S)n2-c2ccccc2)cc1,-17,-3,-9,13*,-4,35*,-8,23*
CCOC(=O)c1c(NC(C)=O)sc2c(OCCN(CC)CC)c(Br)ccc12,-16,-2,5,4,.,.,.,.
CCCCc1cc(=O)oc2c3c(cc(OCC(=O)N4CCC[C@H]4C(=O)O)c12)OC(C)(C)CC3,9,-5,-30,16*,-3,36*,-6,20*
O=C(O)CC/C(=C\c1cc([N+](=O)[O-])ccc1Cl)c1nc2ccccc2s1,26,1,-29,21*,-1,49*,-1,34*
Cc1nn2c(-c3ccco3)nnc2c2ccccc12,12,0,-7,13*,-2,-2,-4,27*
CN(Cc1ccccc1)C(=O)c1ccccc1-c1ccccc1,0,-3,-14,-1,.,.,.,.

# Screening results (PubChem)
